Reference: ChEMBL document CHEMBL1155362, “Synthesis, characterization and derivatization of some novel types of mono- and bis-imidazolidineiminothiones and imidazolidineiminodithiones with antitumor, antiviral, antibacterial and antifungal activities--part I” (Eur J Med Chem, 2009)
≈ marks a conversion by molar mass, not a printed value.

How the values were obtained:
Pseudomonas aeruginosa [1] = assay: Antibacterial activity against Pseudomonas aeruginosa NCIB 9016 at 5 mg/ml by agar disk diffusion assay; format: functional; conditions: Pseudomonas aeruginosa, NCIB 9016; read-out: DIZ
Klebsiella pneumoniae = assay: Antimicrobial activity against Klebsiella pneumoniae NCIMB 9111 by macrotube dilution assay; format: functional
Staphylococcus aureus [2] = assay: Antimicrobial activity against Staphylococcus aureus NCTC 7447 by macrotube dilution assay; format: functional
Candida albicans [3] = assay: Antifungal activity against Candida albicans IMRU 3669 by macrotube dilution assay; format: functional
Outline: (§1)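 Macrotube twofold dilution per NCCLS/CLSI guidelines for fungi; 2 mg compound in 2.0 mL DMF, serially diluted across 14 tubes of Czapek's Dox medium, with a control tube; inoculum added to halve the concentration; 30 °C for 72 h; MIC is the lowest concentration without visible growth.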

Pseudomonas aeruginosa [4] = assay: Antibacterial activity against Pseudomonas aeruginosa NCIB 9016 at 1 mg/ml by agar disk diffusion assay; format: functional; conditions: for zone of inhibition at 1000 µg/mL: Pseudomonas aeruginosa, NCIB 9016, read-out: DIZ
Bacillus subtilis [5] = assay: Antibacterial activity against Bacillus subtilis NCIB 3610 at 5 mg/ml by agar disk diffusion assay; format: functional; conditions: for zone of inhibition at 5000 µg/mL: Bacillus subtilis, NCIB 3610, read-out: DIZ
Salmonella typhi [6] = assay: Antimicrobial activity against Salmonella typhi NCIMB 9331 by macrotube dilution assay; format: functional, Salmonella enterica subsp. enterica serovar Typhi; conditions: Salmonella enterica
Bacillus subtilis [7] = assay: Antibacterial activity against Bacillus subtilis NCIB 3610 at 2.5 mg/ml by agar disk diffusion assay; format: functional; conditions: for zone of inhibition at 2500 µg/mL: Bacillus subtilis, NCIB 3610, read-out: DIZ
Pseudomonas aeruginosa [8] = assay: Antibacterial activity against Pseudomonas aeruginosa NCIB 9016 at 2.5 mg/ml by agar disk diffusion assay; format: functional; conditions: for zone of inhibition at 2500 µg/mL: Pseudomonas aeruginosa, NCIB 9016, read-out: DIZ
Aspergillus niger [9] = assay: Antifungal activity against Aspergillus niger Ferm-BAM C-21 by macrotube dilution assay; format: functional; outline: as §1
Bacillus subtilis [10] = assay: Antimicrobial activity against Bacillus subtilis NCTC 1040 by macrotube dilution assay; format: functional
Candida albicans [11] = assay: Antifungal activity against Candida albicans IMRU 3669 at 5 mg/ml by agar disk diffusion assay; format: functional; conditions: Candida albicans, IMRU 3669; read-out: DIZ
Outline: (§2)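 Fungi maintained on Czapek's Dox agar; agar well diffusion with 1 cm wells and […] of each concentration (1, 2.5, 5 mg/mL) in DMF; inhibition zone diameter measured.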

Bacillus subtilis [12] = assay: Antibacterial activity against Bacillus subtilis NCIB 3610 at 1 mg/ml by agar disk diffusion assay; format: functional; conditions: for zone of inhibition at 1000 µg/mL: Bacillus subtilis, NCIB 3610, read-out: DIZ
Candida albicans [13] = assay: Antifungal activity against Candida albicans IMRU 3669 at 1 mg/ml by agar disk diffusion assay; format: functional; conditions: read-out: DIZ; outline: as §2
U-251 = assay: Cytotoxicity against human U251 cells assessed as surviving fraction after 48 hrs by SRB assay; format: functional, cell-based; conditions: u-251
Outline: (§3)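 Cells seeded at 10⁴ cells/well and left 24 h to attach, then exposed to […] in triplicate wells per dose. Incubation 48 h, 37 °C, 5% CO₂. Cells fixed and stained with sulforhodamine B, excess dye removed with acetic acid, bound dye taken up in Tris EDTA and read on an ELISA reader. Surviving fraction plotted against concentration.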

HCT-116 = assay: Cytotoxicity against human HCT116 cells assessed as surviving fraction after 48 hrs by SRB assay; format: functional, cell-based; conditions: hct-116; outline: as §3
HeLa = assay: Cytotoxicity against human HeLa cells assessed as surviving fraction after 48 hrs by SRB assay; format: functional, cell-based; outline: as §3
[14] = Antitumor activity against mouse EAC cells assessed as inhibition of cell viability at 50 ug/ml after 2 hrs by trypan blue exclusion assay; format: functional; conditions: Ehrlich
Outline: (§4)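 EAC cells aspirated from ascitic fluid of inoculated mice and diluted in saline; 0.1 mL cell suspension, 0.8 mL RPMI 1640 and 0.1 mL compound (25, 50 or 100) incubated 2 h at 37 °C; non-viable cells counted by trypan blue exclusion; % non-viable = dead/total × 100.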

[15] = Antitumor activity against mouse EAC cells assessed as inhibition of cell viability at 100 ug/ml after 2 hrs by trypan blue exclusion assay; format: functional; conditions: Ehrlich; outline: as §4
HepG2 = assay: Cytotoxicity against human HepG2 cells assessed as surviving fraction after 48 hrs by SRB assay; format: functional, cell-based; conditions: Homo sapiens, HepG2, 48 h; read-out: IC50; outline: as §3
[16] = Antitumor activity against mouse EAC cells assessed as inhibition of cell viability at 25 ug/ml after 2 hrs by trypan blue exclusion assay; format: functional; conditions: Ehrlich; outline: as §4
MCF7 = assay: Cytotoxicity against human MCF7 cells assessed as surviving fraction after 48 hrs by SRB assay; format: functional, cell-based; conditions: mcf7; outline: as §3
Candida albicans [17] = assay: Antifungal activity against Candida albicans IMRU 3669 at 2.5 mg/ml by agar disk diffusion assay; format: functional; conditions: read-out: DIZ; outline: as §2
Salmonella typhi [18] = assay: Antibacterial activity against Salmonella typhi NCIMB 9331 at 5 mg/ml by agar disk diffusion assay; format: functional, Salmonella enterica subsp. enterica serovar Typhi; conditions: Salmonella enterica, read-out: DIZ
Escherichia coli = assay: Antibacterial activity against Escherichia coli NCTC 10416 at 5 mg/ml by agar disk diffusion assay; format: functional; conditions: read-out: DIZ
Bacillus subtilis [19] = assay: Antibacterial activity against Bacillus subtilis NCTC 1040 at 5 mg/ml by agar disk diffusion assay; format: functional; conditions: read-out: DIZ
Staphylococcus aureus [20] = assay: Antibacterial activity against Staphylococcus aureus NCTC 7447 at 5 mg/ml by agar disk diffusion assay; format: functional; conditions: read-out: DIZ
Aspergillus niger [21] = assay: Antifungal activity against Aspergillus niger Ferm-BAM C-21 at 5 mg/ml by agar disk diffusion assay; format: functional; conditions: read-out: DIZ; outline: as §2

N#CC(=S)Nc1ccc(Cl)c(Cl)c1
zone of inhibition at 5000 µg/mL (Pseudomonas aeruginosa [1]): 19 mm

O=C1N(c2ccc(Cl)cc2)CC(=S)N1c1ccc(Cl)c(Cl)c1
MIC (Klebsiella pneumoniae): 3.9 µg/mL (≈ 10.5 µM) | MIC (Staphylococcus aureus [2]): 15.6 µg/mL (≈ 42 µM) | MIC (Candida albicans [3]): 0.97 µg/mL (≈ 2.61 µM) | zone of inhibition at 1000 µg/mL (Pseudomonas aeruginosa [4]): 29 mm | zone of inhibition at 5000 µg/mL (Bacillus subtilis [5]): 20 mm | MIC (Salmonella typhi [6]): 0.49 µg/mL (≈ 1.32 µM) | zone of inhibition at 2500 µg/mL (Bacillus subtilis [7]): 20 mm | zone of inhibition at 2500 µg/mL (Pseudomonas aeruginosa [8]): 32 mm | MIC (Aspergillus niger [9]): 31.3 µg/mL (≈ 84.2 µM) | zone of inhibition at 5000 µg/mL (Pseudomonas aeruginosa [1]): 37 mm | MIC (Bacillus subtilis [10]): 1.95 µg/mL (≈ 5.25 µM) | zone of inhibition at 5000 µg/mL (Candida albicans [11]): 32 mm | zone of inhibition at 1000 µg/mL (Bacillus subtilis [12]): 19 mm | zone of inhibition at 1000 µg/mL (Candida albicans [13]): 25 mm

O=c1n(-c2ccc(Cl)cc2)c2nc3ccccc3nc2n1-c1ccc(Cl)c(Cl)c1
IC50 (U-251): Not Active | IC50 (HCT-116): Not Active | IC50 (HeLa; Homo sapiens, HeLa, 48 h, read-out: IC50): 7.38 µg/mL (≈ 16.7 µM) | inhibition at 50 µg/mL [14]: 70% | inhibition at 100 µg/mL [15]: 95% | IC50 (HepG2): 7.11 µg/mL (≈ 16.1 µM) | inhibition at 25 µg/mL [16]: 30% | IC50 (MCF7): Not Active

CCN(CC)CC.N#CC(=S)Nc1ccc(Cl)c(Cl)c1
diameter of the inhibition zone (DIZ) (Pseudomonas aeruginosa [4]): 13 mm | diameter of the inhibition zone (DIZ) (Bacillus subtilis [5]): 17 mm | diameter of the inhibition zone (DIZ) (Bacillus subtilis [7]): 16 mm | diameter of the inhibition zone (DIZ) (Pseudomonas aeruginosa [8]): 16 mm | diameter of the inhibition zone (DIZ) (Bacillus subtilis [12]): 15 mm

NNc1nnc2c(n1)n(-c1ccc(Cl)cc1)c(=O)n2-c1ccc(Cl)cc1
IC50 (HCT-116): Not Active | IC50 (HeLa; hela): Not Active | inhibition at 50 µg/mL [14]: 100% | inhibition at 100 µg/mL [15]: 100% | IC50 (HepG2): 1.54 µg/mL (≈ 3.97 µM) | inhibition at 25 µg/mL [16]: 95% | IC50 (MCF7): Not Active

N=C1C(=S)N(c2ccc(Cl)c(Cl)c2)C(=O)N1c1ccc(Oc2ccc(N3C(=N)C(=S)N(c4ccc(Cl)c(Cl)c4)C3=O)cc2)cc1
zone of inhibition at 1000 µg/mL (Pseudomonas aeruginosa [4]): 15 mm | zone of inhibition at 5000 µg/mL (Bacillus subtilis [5]): 20 mm | zone of inhibition at 2500 µg/mL (Bacillus subtilis [7]): 19 mm | zone of inhibition at 2500 µg/mL (Pseudomonas aeruginosa [8]): 18 mm | zone of inhibition at 5000 µg/mL (Pseudomonas aeruginosa [1]): 20 mm | zone of inhibition at 5000 µg/mL (Candida albicans [11]): 18 mm | zone of inhibition at 2500 µg/mL (Candida albicans [17]): 17 mm | zone of inhibition at 1000 µg/mL (Bacillus subtilis [12]): 15 mm

N=C1C(=S)N(c2ccc(Br)cc2)C(=O)N1c1cc(Cl)c(Cl)cc1Cl
zone of inhibition at 5000 µg/mL (Salmonella typhi [18]): 18 mm | zone of inhibition at 5000 µg/mL (Escherichia coli): 16 mm | zone of inhibition at 5000 µg/mL (Bacillus subtilis [19]): 16 mm | zone of inhibition at 5000 µg/mL (Staphylococcus aureus [20]): 16.5 mm | zone of inhibition at 5000 µg/mL (Candida albicans [11]): 14 mm

N=C1C(=S)N(c2ccc(Cl)cc2)C(=O)N1c1cccc2ccccc12
zone of inhibition at 1000 µg/mL (Pseudomonas aeruginosa [4]): 15 mm | zone of inhibition at 5000 µg/mL (Bacillus subtilis [5]): 19 mm | zone of inhibition at 2500 µg/mL (Bacillus subtilis [7]): 18 mm | zone of inhibition at 2500 µg/mL (Pseudomonas aeruginosa [8]): 16 mm | zone of inhibition at 5000 µg/mL (Pseudomonas aeruginosa [1]): 18 mm | zone of inhibition at 5000 µg/mL (Aspergillus niger [21]): 12 mm | zone of inhibition at 5000 µg/mL (Candida albicans [11]): 14 mm | zone of inhibition at 2500 µg/mL (Candida albicans [17]): 12 mm | zone of inhibition at 1000 µg/mL (Bacillus subtilis [12]): 17 mm
